How the values were obtained:
A549 = assay: Cytotoxicity against human A549 cells after 44 hrs by MTT assay; format: functional, cell-based; conditions: A549, 44 h
Method in brief: (§1)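 SF-295 cells cultured in RPMI 1640 and A549 cells in F-12, each with 10% FBS, penicillin–streptomycin, amphotericin B and L-glutamine, at 37 °C in 5% CO2. Cells were grown to 60% confluency, then treated for 44 h. Medium was replaced with medium containing 0.06 mg/mL MTT (phenol red-free RPMI for SF-295) for 4 h. Acid/Triton/isopropanol stop solution was added, plates incubated overnight at 37 °C, OD read at 540 and 650 nm, and EC50 calculated.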

SF-295 = assay: Cytotoxicity against human SF295 cells after 44 hrs by MTT assay; format: functional, cell-based; conditions: SF-295, 44 h; method in brief: as §1

SMILES | EC50 (A549) | EC50 (SF-295)
COc1cc(/C=C/c2cc(O)c(CCCO)c(O)c2)cc2c1O[C@]1(C)CC[C@@H](O)C(C)(C)[C@H]1C2 | > 10 µM | 2500 nM
COc1cc(CCc2cc(O)c(CC=C(C)C)c(O)c2)cc2c1O[C@]1(C)CC[C@@H](O)C(C)(C)[C@H]1C2 | > 10 µM | 2900 nM
COc1cc(/C=C\c2cc(O)c(C/C=C(\C)CCC=C(C)C)c(O)c2)cc2c1O[C@]1(C)CC[C@@H](O)C(C)(C)[C@H]1C2 | > 10 µM | > 10000 nM
C#CCc1c(O)cc(/C=C/c2cc3c(c(OC)c2)O[C@]2(C)CC[C@@H](O)C(C)(C)[C@H]2C3)cc1O | > 10 µM | 1300 nM
COc1cc(/C=C/c2cc(O)c3ccoc3c2)cc2c1O[C@]1(C)CC[C@@H](O)C(C)(C)[C@H]1C2 | > 10 µM | 4800 nM
COc1cc(CCc2cc(O)c(CCC(C)C)c(O)c2)cc2c1O[C@]1(C)CC[C@@H](O)C(C)(C)[C@H]1C2 | > 10 µM | 2800 nM
COc1cc(/C=C/c2cc(O)c3c(c2)OCC3)cc2c1O[C@]1(C)CC[C@@H](O)C(C)(C)[C@H]1C2 | > 10 µM | 2900 nM
CCCc1c(O)cc(/C=C/c2cc3c(c(OC)c2)O[C@]2(C)CC[C@@H](O)C(C)(C)[C@H]2C3)cc1O | > 10 µM | 900 nM
C=CCc1c(O)cc(/C=C/c2cc3c(c(OC)c2)O[C@]2(C)CC[C@@H](O)C(C)(C)[C@H]2C3)cc1O | > 10 µM | 1700 nM
